Experimental data reported in ChEMBL document CHEMBL3244404, “Effect of sulfur substitution for the noncarbonyl oxygen in hemicholinium-3 and acetyl-seco-hemicholinium-3. Synthesis, biological activity, and structure-toxicity relationships” (J Med Chem, 1977).

How the values were obtained:
Settings in all cases: in vivo
Mus musculus [1] = assay: Toxicity in ip dosed CD-1 mouse assessed as mild to moderate ataxia; assay type: organism-based
In short: (§1)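 Compounds dissolved in normal saline (0.9% NaCl) and injected ip into mice. Signs were recorded as they appeared after dosing. Animals that died were autopsied immediately, with lungs and peritoneal cavity examined for excess fluid and heart and small intestine observed.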

[2] = Toxicity in ip dosed CD-1 mouse assessed as mortality in presence of 20 mg/kg, ip choline; assay type: organism-based; design: dose 20 mg/kg, route intraperitoneal
[3] = Toxicity in ip dosed CD-1 mouse assessed as mortality in presence of 0.2 mg/kg, ip neostigmine; assay type: organism-based; design: dose 0.2 mg/kg, route intraperitoneal
Mus musculus [4] = assay: Toxicity in ip dosed CD-1 mouse assessed as exophthalmos; assay type: organism-based; in short: as §1
Mus musculus [5] = assay: Toxicity in ip dosed CD-1 mouse assessed as loss of righting response; assay type: organism-based; in short: as §1
Mus musculus [6] = assay: Toxicity in ip dosed CD-1 mouse assessed as excess fluids in lungs and peritoneal cavity; assay type: organism-based; in short: as §1
Mus musculus [7] = assay: Toxicity in ip dosed CD-1 mouse assessed as increase in peristalsis of the small intestine; assay type: organism-based; in short: as §1
Mus musculus [8] = assay: Toxicity in ip dosed CD-1 mouse assessed as clonic convulsions; assay type: organism-based; in short: as §1
Mus musculus [9] = assay: Toxicity in ip dosed CD-1 mouse assessed as cardiac contractions; assay type: organism-based; in short: as §1
Mus musculus [10] = assay: Toxicity in ip dosed CD-1 mouse assessed as SLUD syndrome; assay type: organism-based; in short: as §1
Mus musculus [11] = assay: Toxicity in ip dosed CD-1 mouse assessed as respiratory difficulties; assay type: organism-based; in short: as §1
Mus musculus [12] = assay: Ratio of HC-3 LD50 to compound LD50 in CD-1 mouse; assay type: ADME, organism-based
In short: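 Mice received the compounds ip, dissolved in normal saline (0.9% NaCl). Deaths were scored to derive the ip LD50 in mg/kg with 95% confidence limits. Each LD50 was also expressed as a ratio to that of HC-3. Signs were recorded in the animals that died, and immediate autopsy examined the heart, intestine, lungs and peritoneal cavity.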

Row | SMILES | Activity (Mus musculus [1]) | mortality [2] | mortality [3] | Activity (Mus musculus [4]) | Activity (Mus musculus [5]) | Activity (Mus musculus [6]) | Activity (Mus musculus [7]) | Activity (Mus musculus [8]) | Activity (Mus musculus [9]) | Activity (Mus musculus [10]) | Activity (Mus musculus [11]) | Ratio (Mus musculus [12])
1 | C[N+]1(C)CCOC(O)(c2ccc(-c3ccc(C4(O)C[N+](C)(C)CCO4)cc3)cc2)C1.[Br-].[Br-] (configuration not stated) | Toxic | 15% | 90% | Toxic | Toxic | Non-toxic | Toxic | Toxic | Non-toxic | Toxic | Toxic | 
2 | CC(=O)OCC[N+](C)(C)CC(=O)c1ccc(-c2ccc(C(=O)C[N+](C)(C)CCOC(C)=O)cc2)cc1.[Br-].[Br-] | Toxic | 0% | 80% | Toxic | Toxic | Non-toxic | Toxic | Toxic | Non-toxic | Toxic | Toxic | 1
3 | CC(=O)SCC[N+](C)(C)CC(=O)c1ccc(-c2ccc(C(=O)C[N+](C)(C)CCSC(C)=O)cc2)cc1.[Br-].[Br-] | Toxic | 40% | 30% | Toxic | Toxic | Non-toxic | Toxic | Toxic | Non-toxic | Toxic | Toxic | 1
4 | C[N+](C)(CCS)CC(=O)c1ccc(-c2ccc(C(=O)C[N+](C)(C)CCS)cc2)cc1.[Br-].[Br-] | Toxic | 10% | 70% | Toxic | Toxic | Non-toxic | Toxic | Toxic | Non-toxic | Toxic | Toxic | 226
